Experimental data reported in ChEMBL document CHEMBL3862036, “Biphenyl Pyridazinone Derivatives as Inhaled PDE4 Inhibitors: Structural Biology and Structure-Activity Relationships” (J Med Chem, 2016).

Legend:
[1] = Inhibition of PDE4 in PBMC (unknown origin) assessed as reduction in LPS-induced TNFalpha production incubated for 24 hrs by ELISA; settings: Homo sapiens
[2] = target: T1, Adenosine receptor A1 (Homo sapiens, UniProt P30542); test: Antagonist activity at adenosine A1 receptor (unknown origin)
T1 sequence (P30542 whole entry): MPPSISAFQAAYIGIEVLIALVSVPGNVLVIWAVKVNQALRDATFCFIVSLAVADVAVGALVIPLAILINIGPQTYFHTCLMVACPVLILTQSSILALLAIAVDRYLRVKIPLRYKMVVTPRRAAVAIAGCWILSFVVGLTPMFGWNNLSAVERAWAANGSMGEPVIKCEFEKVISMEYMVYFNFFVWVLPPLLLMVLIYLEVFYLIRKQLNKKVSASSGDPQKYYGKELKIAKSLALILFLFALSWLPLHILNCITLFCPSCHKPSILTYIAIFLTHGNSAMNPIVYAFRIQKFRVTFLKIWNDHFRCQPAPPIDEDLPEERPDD

[3] = test system: Rattus norvegicus; test: Anti-inflammatory activity in Sprague-Dawley rat assessed as inhibition of LPS-induced neutrophilia at 10 ug/kg, it administered as dry powder with lactose carrier through Penn-Century insufflator dosed 1 hrs before LPS challenge and measured 5 hrs post dose; assay type: functional
Method in brief: (§1)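 Compounds were micronized, comixed with lactose, and 5 mg of the mixture was insufflated intratracheally into isoflurane-anesthetized fasted male Sprague-Dawley rats (230–280 g). LPS aerosol (30 mL of a 1:100 PBS dilution of 100 mg/10 mL stock) was nebulized for 40 min at 1 or 18 h post-dose. BAL was taken 4 h later and neutrophils counted by flow cytometry. Controls: lactose alone, lactose+LPS, fluticasone (10% in lactose).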

[4] = target: Adenosine receptor A2a (Homo sapiens, UniProt P29274); test: Antagonist activity at adenosine A2a receptor (unknown origin)
Sequence of Adenosine receptor A2a (P29274 whole entry): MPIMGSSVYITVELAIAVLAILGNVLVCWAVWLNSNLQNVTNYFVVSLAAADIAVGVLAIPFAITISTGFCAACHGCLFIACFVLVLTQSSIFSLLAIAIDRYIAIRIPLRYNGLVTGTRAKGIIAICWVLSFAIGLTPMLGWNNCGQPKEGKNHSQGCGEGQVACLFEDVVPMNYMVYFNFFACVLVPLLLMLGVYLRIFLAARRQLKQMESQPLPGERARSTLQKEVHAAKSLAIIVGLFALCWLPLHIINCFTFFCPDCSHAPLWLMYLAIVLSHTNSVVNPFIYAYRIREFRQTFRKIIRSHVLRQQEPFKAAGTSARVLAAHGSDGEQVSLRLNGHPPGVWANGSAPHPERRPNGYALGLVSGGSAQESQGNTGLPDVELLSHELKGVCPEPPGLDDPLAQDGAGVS

[5] = target: T2, Adenosine receptor A2b (Homo sapiens, UniProt P29275); test: Antagonist activity at adenosine A2b receptor (unknown origin)
T2 sequence (P29275 whole entry): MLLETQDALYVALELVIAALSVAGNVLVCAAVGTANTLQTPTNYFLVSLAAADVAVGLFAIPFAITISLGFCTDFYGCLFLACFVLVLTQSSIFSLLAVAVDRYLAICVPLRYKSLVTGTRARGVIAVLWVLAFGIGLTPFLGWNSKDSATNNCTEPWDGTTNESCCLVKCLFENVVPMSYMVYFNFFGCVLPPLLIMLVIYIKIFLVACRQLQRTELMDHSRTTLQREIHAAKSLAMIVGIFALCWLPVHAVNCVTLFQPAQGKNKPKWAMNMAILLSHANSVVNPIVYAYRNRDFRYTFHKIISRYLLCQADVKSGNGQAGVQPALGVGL

[6] = test system: Rattus norvegicus; test: Anti-inflammatory activity in Sprague-Dawley rat assessed as inhibition of LPS-induced neutrophilia at 100 ug/kg, it administered as dry powder with lactose carrier through Penn-Century insufflator dosed 1 hrs before LPS challenge and measured 5 hrs post dose; assay type: functional; method in brief: as §1
[7] = test system: Rattus norvegicus; test: Anti-inflammatory activity in Sprague-Dawley rat assessed as inhibition of LPS-induced neutrophilia at 10 ug/kg, it administered as dry powder with lactose carrier through Penn-Century insufflator dosed 18 hrs before LPS challenge and measured 22 hrs post dose; assay type: functional; method in brief: as §1
[8] = test system: Rattus norvegicus; test: Anti-inflammatory activity in Sprague-Dawley rat assessed as inhibition of LPS-induced neutrophilia at 300 ug/kg, it administered as suspension with Penn-Century micro-sprayer aerosolizer dosed 18 hrs before LPS challenge and measured 22 hrs post dose; assay type: functional; settings: inhaled or nasal
Method in brief: (§2)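 Suspensions in PBS/0.2% Tween 80 were homogenized, with lower doses made by 1:10 dilutions. 0.2 mL was given intratracheally by MicroSprayer to isoflurane-anesthetized fasted male Sprague-Dawley rats (230–280 g). At 1 or 18 h, rats received nebulized LPS (30 mL of a 1:100 PBS dilution of 100 mg/10 mL stock) over 40 min. Four hours later, BAL neutrophils were counted by flow cytometry.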

[9] = test system: Rattus norvegicus; test: Anti-inflammatory activity in Sprague-Dawley rat assessed as inhibition of LPS-induced neutrophilia at 100 ug/kg, it administered as dry powder with lactose carrier through Penn-Century insufflator dosed 18 hrs before LPS challenge and measured 22 hrs post dose; assay type: functional; method in brief: as §1
[10] = Inhibition of PDE4 in human whole blood assessed as reduction in LPS-induced TNFalpha production incubated for 24 hrs by ELISA; assay type: tissue-based
Method in brief: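 Human whole blood was preincubated with LPS (final 1 μg/mL) for 10 min at 37 °C with rocking. 200 μL was added to wells holding increasing inhibitor concentrations in 100% DMSO. Plates were incubated 24 h at 37 °C under agitation, then placed on ice, diluted with PBS and centrifuged at 800g, 4 °C, for 15 min before TNF-α measurement.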

[11] = test system: Rattus norvegicus; test: Anti-inflammatory activity in Sprague-Dawley rat assessed as inhibition of LPS-induced neutrophilia at 10 to 1000 ug/kg, it administered as suspension with Penn-Century micro-sprayer aerosolizer dosed 1 hrs before LPS challenge and measured 5 hrs post dose; assay type: functional; settings: inhaled or nasal; method in brief: as §2
[12] = test system: Rattus norvegicus; test: Anti-inflammatory activity in Sprague-Dawley rat assessed as inhibition of LPS-induced neutrophilia at 100 ug/kg, it administered as suspension with Penn-Century micro-sprayer aerosolizer dosed 18 hrs before LPS challenge and measured 22 hrs post dose; assay type: functional; settings: inhaled or nasal; method in brief: as §2
[13] = test system: Rattus norvegicus; test: Anti-inflammatory activity in Sprague-Dawley rat assessed as inhibition of LPS-induced neutrophilia at 100 ug/kg, it administered as suspension with Penn-Century micro-sprayer aerosolizer dosed 1 hrs before LPS challenge and measured 5 hrs post dose; assay type: functional; settings: inhaled or nasal; method in brief: as §2
[14] = test system: Rattus norvegicus; test: Anti-inflammatory activity in Sprague-Dawley rat assessed as inhibition of LPS-induced neutrophilia at 30 ug/kg, it administered as suspension with Penn-Century micro-sprayer aerosolizer dosed 18 hrs before LPS challenge and measured 22 hrs post dose; assay type: functional; settings: inhaled or nasal; method in brief: as §2
[15] = test system: Rattus norvegicus; test: Anti-inflammatory activity in Sprague-Dawley rat assessed as inhibition of LPS-induced neutrophilia at 10 ug/kg, it administered as suspension with Penn-Century micro-sprayer aerosolizer dosed 1 hrs before LPS challenge and measured 5 hrs post dose; assay type: functional; settings: inhaled or nasal; method in brief: as §2
[16] = Pro-inflammatory activity in Sprague-Dawley rat assessed as induction of neutrophilia at 1000 ug/kg, it administered as dry powder with lactose carrier through Penn-Century insufflator; settings: in vivo, inhaled_or_intranasal, 1 mg/kg
[17] = test system: Rattus norvegicus; test: Anti-inflammatory activity in Sprague-Dawley rat assessed as inhibition of LPS-induced neutrophilia at 1000 ug/kg, it administered as dry powder with lactose carrier through Penn-Century insufflator dosed 1 hrs before LPS challenge and measured 5 hrs post dose; assay type: functional; method in brief: as §1
[18] = test system: Rattus norvegicus; test: Toxicity in Sprague-Dawley rat model of LPS-induced neutrophilia assessed as induction of irritation in lungs at 1000 ug/kg, it administered as dry powder with lactose carrier through Penn-Century insufflator dosed 18 hrs before LPS challenge and measured 22 hrs post dose; assay type: organism-based; settings: in vivo, inhaled_or_intranasal, 1 mg/kg
[19] = test system: Rattus norvegicus; test: Anti-inflammatory activity in Sprague-Dawley rat assessed as inhibition of LPS-induced neutrophilia at 1000 ug/kg, it administered as suspension with Penn-Century micro-sprayer aerosolizer dosed 18 hrs before LPS challenge and measured 22 hrs post dose; assay type: functional; settings: inhaled or nasal; method in brief: as §2
[20] = Drug metabolism in human liver S9 fraction assessed as glucuronidation in presence of PAPS and UDPGA incubated for 20 mins; assay type: ADME, subcellular; settings: read-out: Drug metabolism
[21] = test system: Rattus norvegicus; test: Anti-inflammatory activity in Sprague-Dawley rat assessed as inhibition of LPS-induced neutrophilia at 2000 ug/kg, it administered as dry powder with lactose carrier through Penn-Century insufflator dosed 18 hrs before LPS challenge and measured 22 hrs post dose; assay type: functional; method in brief: as §1
[22] = test system: Rattus norvegicus; test: Anti-inflammatory activity in Sprague-Dawley rat assessed as inhibition of LPS-induced neutrophilia at 10 to 1000 ug/kg, it administered as dry powder with lactose carrier through Penn-Century insufflator dosed 1 hrs before LPS challenge and measured 5 hrs post dose; assay type: functional; method in brief: as §1
[23] = Drug metabolism in human liver S9 fraction assessed as sulfonation in presence of PAPS and UDPGA incubated for 20 mins; assay type: ADME, subcellular; settings: read-out: Drug metabolism
[24] = target: 3',5'-cyclic-AMP phosphodiesterase 4B (Homo sapiens, UniProt Q07343); test: Inhibition of human recombinant PDE4B1 assessed as reduction in [3H]cAMP hydrolysis to [3H]AMP incubated for 60 mins by PDE-SPA assay
Sequence of 3',5'-cyclic-AMP phosphodiesterase 4B (Q07343 whole entry): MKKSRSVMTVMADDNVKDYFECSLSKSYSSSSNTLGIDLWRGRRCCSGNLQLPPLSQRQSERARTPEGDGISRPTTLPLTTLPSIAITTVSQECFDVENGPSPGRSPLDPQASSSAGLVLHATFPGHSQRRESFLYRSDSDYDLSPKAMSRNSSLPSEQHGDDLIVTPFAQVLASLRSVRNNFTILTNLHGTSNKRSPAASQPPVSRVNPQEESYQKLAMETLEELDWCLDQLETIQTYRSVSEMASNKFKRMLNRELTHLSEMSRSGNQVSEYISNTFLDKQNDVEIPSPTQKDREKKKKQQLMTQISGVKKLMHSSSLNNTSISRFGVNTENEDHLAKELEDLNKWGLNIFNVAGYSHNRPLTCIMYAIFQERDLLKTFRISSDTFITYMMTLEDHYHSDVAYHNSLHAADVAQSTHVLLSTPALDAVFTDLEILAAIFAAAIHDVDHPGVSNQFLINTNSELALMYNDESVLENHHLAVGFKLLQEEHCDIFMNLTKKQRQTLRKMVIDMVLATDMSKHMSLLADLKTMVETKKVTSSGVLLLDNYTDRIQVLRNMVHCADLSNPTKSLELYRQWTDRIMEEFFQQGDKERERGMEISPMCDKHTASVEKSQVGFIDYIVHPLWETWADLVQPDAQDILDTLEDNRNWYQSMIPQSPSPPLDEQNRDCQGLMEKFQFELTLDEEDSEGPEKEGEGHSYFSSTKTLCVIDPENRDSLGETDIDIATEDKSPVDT

[25] = Selectivity index, ratio of IC50 for adenosine A1/A2a/A2b receptor (unknown origin) to IC50 for inhibition of PDE4 in PBMC (unknown origin) assessed as reduction in LPS-induced TNFalpha production; set-up: species or system Homo sapiens
[26] = test system: Rattus norvegicus; test: Anti-inflammatory activity in Sprague-Dawley rat assessed as inhibition of LPS-induced neutrophilia at 10 to 1000 ug/kg, it administered as suspension with Penn-Century micro-sprayer aerosolizer dosed 18 hrs before LPS challenge and measured 22 hrs post dose; assay type: functional; settings: inhaled or nasal; method in brief: as §2
[27] = test system: Rattus norvegicus; test: Anti-inflammatory activity in Sprague-Dawley rat assessed as inhibition of LPS-induced neutrophilia at 6000 ug/kg, it administered as dry powder with lactose carrier through Penn-Century insufflator dosed 18 hrs before LPS challenge and measured 22 hrs post dose; assay type: functional; method in brief: as §1
[28] = test system: Rattus norvegicus; test: Anti-inflammatory activity in Sprague-Dawley rat assessed as inhibition of LPS-induced neutrophilia at 1000 ug/kg, it administered as suspension with Penn-Century micro-sprayer aerosolizer dosed 1 hrs before LPS challenge and measured 5 hrs post dose; assay type: functional; settings: inhaled or nasal; method in brief: as §2

IC50 [1] [nM] | IC50 [2] [nM] | IC50 [4] [nM] | IC50 [5] [nM] | IC50 [10] [nM] | SMILES | inhibition in vivo at 0.01 mg/kg [3] [%] | inhibition in vivo at 0.3 mg/kg [8] [%] | ED50 [11] [mg/kg] | inhibition in vivo at 0.1 mg/kg [12] [%] | inhibition in vivo at 0.1 mg/kg [13] [%] | inhibition in vivo at 0.03 mg/kg [14] [%] | inhibition in vivo at 1 mg/kg [19] [%] | ED50 [22] [mg/kg] | other results
0.52 | 31 | 105 | 90 | 374 | CCn1nc(-c2cccc(-c3ccc(CC(=O)NCCN4CCCCC4)cc3)c2)cc(NC(=O)Nc2c(Cl)cncc2Cl)c1=O | 48 | 47 | 0.089 | 48 |  |  |  |  | inhibition in vivo at 0.1 mg/kg [6]: 42%; inhibition in vivo at 0.01 mg/kg [7]: 42%; inhibition in vivo at 0.1 mg/kg [9]: 39%
0.05 | 71 | > 1000 | > 1000 |  | CCn1nc(-c2cccc(-c3cc(C(=O)NCCCN(C)C)cc(C(=O)OC)c3)c2)cc(NC(=O)Nc2c(Cl)cncc2Cl)c1=O |  | 26 |  |  | 64 | 30 |  |  | inhibition in vivo at 0.01 mg/kg [15]: 52%
0.3 | 2 | 28 | 77 | 425 | CCn1nc(-c2cccc(-c3cccc(C(=O)NCCN(C)C)c3)c2)cc(NC(=O)Nc2c(Cl)cncc2Cl)c1=O | 38 |  | 0.0035 |  | 70 |  | 38 |  | fold change (FC) [16]: 3.2; inhibition in vivo at 1 mg/kg [17]: 8%; Activity [18]: Toxic
0.7 | 87 | 168 | 172 | 95 | CCn1nc(-c2cccc(-c3cccc(O)c3)c2)cc(NC(=O)Nc2c(Cl)cncc2Cl)c1=O |  |  | 0.416 |  |  |  | 0 | 0.551 | metabolised at 20 min [20]: 21%; inhibition in vivo at 2 mg/kg [21]: 7%; metabolised at 20 min [23]: 3%
0.29 | > 1000 | > 1000 | > 1000 |  | CCn1nc(-c2cccc(-c3cc(C(=O)NC4CC4)cc(C(=O)NC4CCN(Cc5ccccc5)CC4)c3)c2)cc(NC(=O)Nc2c(Cl)cncc2Cl)c1=O |  | 60 | 0.029 | 45 |  | 49 |  |  | IC50 [24]: 0.22 nM; Ratio IC50 [25]: >1000
4 | > 1000 | > 1000 | > 1000 | 36 | O=C(Nc1c(Cl)cncc1Cl)c1ccc(OC(F)F)c(OCC2CC2)c1 [ROFLUMILAST] |  |  | 0.126 |  |  |  | 24 | 0.204 | ED50 [26]: > 1 mg/kg; inhibition in vivo at 6 mg/kg [27]: 37%; inhibition in vivo at 1 mg/kg [28]: 80%
